# HCV core dimer: inhibitors of HCV core protein dimerization, primary screen, biochemical, TR-FRET, high-throughput; TR-FRET GST/Flag-core106 dimerization, 1536-well; inhibition, % at 5 µM; hit rate 0.33% among 300,000; AID 1899, 2009;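 active = inhibition above the mean of all tested compounds plus 3 SD, set per screening campaign, cut at about 45% in these data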
#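 System: GST/Flag-tagged HCV core106 proteins. Incubation: compound-protein-antibody incubation 4 h at 22.5 °C. Technique: HTRF with 340 nm excitation, 617/671 nm emission. Medium: KF-containing HEPES buffer, pH 7.45, DTT, CHAPS, BSA. Read-out: inhibition (%) from 671 over 617 nm ratio. Also added: Eu(K)-anti-GST 90 ng/mL plus XL665-anti-Flag 1 µg/mL.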
# MLLE-PAM2 inh: inhibitors of PABP1 MLLE–PAM2 peptide binding, primary screen, biochemical, fluorescence polarization, FITC-PAM2, GST-MLLE. Polyadenylate-binding protein 1 (Homo sapiens), P11940. inhibition, % at 20 µM. hit rate 0.36% among 360,000. AID 588489, 2011; in the data active = inhibition above about 35%, passing the limit was not always enough;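 note: plate controls were DMSO wells with GST-MLLE for no effect and wells lacking GST-MLLE protein for full effect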
# eIF4E-4G inh: eIF4E–eIF4G protein interaction inhibitors, primary screen, biochemical, uHTS, TR-FRET, eIF4GI fragment; TR-FRET eIF4E-eIF4GI(517-606) binding, 2 h; hit rate 0.37% among 220,000; inhibition, % at 21.7 µM; Eukaryotic translation initiation factor 4E (Mus musculus) + Eukaryotic translation …; AID 782, 2007;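 active = inhibition above about 30%, limit read from the data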;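 note: 0% = full FRET control wells and 100% = background wells lacking eIF4GI fragment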
# PABP FP inh: PABP poly(A) RNA binding inhibitors, primary screen, biochemical, fluorescence polarization, uHTS | AID 2014, 2009 | Polyadenylate-binding protein 1 (Homo sapiens), P11940 | hit rate 1% among 290,000 | calls only at 35 µM;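 note: calls also rest on retests at 20 µM and on dose response follow-up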
# eIF4H FP inh: human eIF4H binding inhibitors, primary screen, translation initiation inhibitor project, biochemical, uHTS, fluorescence polarization; hit rate 0.94% among 290,000; eIF4H fluorescence polarization binding assay; inhibition, % at 35 µM; Eukaryotic translation initiation factor 4H (Homo sapiens), Q15056;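 note: calls also rest on retests at 20 µM and on dose response follow-up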
# SUMO HTRF inh: inhibitors of in vitro SUMOylation cascade, primary screen, biochemical, HTRF, uHTS | SUMO-conjugating enzyme UBC9 (Homo sapiens), P63279 | HTRF SUMOylation assay, SAE1/SAE2 + UBC9 | inhibition, % at 35 µM | hit rate 0.36% among 290,000; in the data active = inhibition above about 50%, passing the limit was not always enough; inconclusive = no clear call, values can overlap the other calls
# Target sequence (P63279 whole entry, looked up): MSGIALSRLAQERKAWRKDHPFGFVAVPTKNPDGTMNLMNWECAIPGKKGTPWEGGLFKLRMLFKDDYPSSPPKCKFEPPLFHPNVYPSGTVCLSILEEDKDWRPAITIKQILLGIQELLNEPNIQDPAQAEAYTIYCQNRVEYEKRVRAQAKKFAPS
# Active calls of the source: *; i = inactive; ? = inconclusive; nt = not tested or not shown; + = active, no number; [ ] = another dose, or the depositor's remark. Compounds with a hit are over-represented: about 1.8% of the library has one in this group of screens. Unless noted, the rule behind the calls is not given here.
SMILES,HCV core dimer,MLLE-PAM2 inh,eIF4E-4G inh,PABP FP inh,eIF4H FP inh,SUMO HTRF inh
Cc1cccc(OCC(=O)Nc2ccc3c(C)cc(=O)oc3c2)c1,1,-21,0,+,78*,16
CCN(C(=O)CN1C(=O)S/C(=C\C=C\c2ccccc2)C1=O)C1CCS(=O)(=O)C1 (stereo not drawn),46*,1,nt,i,-1,0
Cc1cc(C)c2nc(-c3ccccn3)cc(C(=O)Nc3ccc(S(=O)(=O)Nc4onc(C)c4C)cc3)c2c1,60*,9,22,i,97,36
N#Cc1ccc(-c2cccs2)nc1SCc1cccnc1,8,-15,-6,i,12,23
Cc1ccc(S(=O)(=O)NCC(=O)Nc2cccnc2)cc1C,nt,-3,nt,nt,nt,nt
COC(=O)CN1C(=O)[C@H]2[C@@H](c3ccc(C)o3)N3C(=O)CN(CC4CC4)C(=O)[C@@]3(C)[C@H]2C1=O,-9,9,nt,i,-6,0
COC(=O)C(C)N1C(=O)S/C(=C/c2cc(C)n(-c3ccccn3)c2C)C1=O (stereo not drawn),-1,-7,3,+,83*,8
O=C(OCC(=O)c1ccc(Cl)s1)c1ccccn1,-15,4,0,i,0,-11
CCCN1C[C@H](CSC)C[C@@H]2c3cccc4[nH]cc(c34)C[C@H]21,-9,20,-6,+,100*,25
Cc1cc(NS(=O)(=O)c2ccc(NC(=S)NC(=O)c3ccc(Br)cc3)cc2)no1,8,42*,4,i,-9,17
CN(C)c1ccc(N=Nc2ccc(C(=O)O)cc2)cc1,-14,-16,nt,+,70*,-3
O=c1cc(-c2ccccc2Cl)oc2cccc(O)c12,-3,7,-6,i,-6,1
Cc1ccc(/C=N/OC(=O)c2nn(C)cc2Cl)cc1,1,-9,-2,i,7,1
Cc1c(C(=O)O)oc2c1/C(=N\O)CC(C)(C)C2,-8,6,6,i,-3,-10
O=C(Cc1c(F)cccc1Cl)c1ccc(O)cc1O,4,17,0,+,63,-18
N#Cc1c(N)n[nH]c1-c1cc2c([nH]1)CCCC2,-10,11,1,i,5,17
Cc1cc(Cl)ccc1C(O)c1ncc(-c2cccc3ccccc23)[nH]1 (stereo not drawn),nt,-10,nt,nt,nt,nt
CC1=CC(C)(C)[N+](C)(C)c2ccc(C)cc21,-6,-111,4,+,1,0
O=C(/C=C/c1ccco1)NC1=NCCS1,-6,35,9,+,?,5
COc1ccc(C2c3sc(=O)[nH]c3SC3C4CCC(C4)C23)cc1OC (stereo not drawn),18,28,-2,i,6,-14
CC1=C(C(=O)N2CCOCC2)CC(CC(=O)NCC2CCCCC2)C(=O)N1Cc1ccc(C(C)(C)C)cc1 (stereo not drawn),nt,0,nt,nt,nt,nt
CCOc1ccc(NC(=O)N(CCN(C)C)C(C)c2cccnc2)cc1 (stereo not drawn),-1,4,88*,i,-6,22
CC1(C)CC2(C)OC(=N)C1(C#N)C2(C#N)C#N (stereo not drawn),-6,20,-2,i,-3,9
O=C(CC1SC(=O)N(c2ccccc2)C1=O)Nc1ccccc1 (stereo not drawn),-4,49*,5,i,-2,-2
N#C/C(=C\c1cn(Cc2ccccc2)c2ccccc12)C(=O)NCc1ccco1,8,1,8,i,-10,48
Cc1c(C(=O)O)sc2nc(SCC(=O)Nc3ccc(S(=O)(=O)NC(C)(C)C)cc3)[nH]c(=O)c12,-20,2,1,i,0,6
COc1ccc(C(=O)Nc2ccc(N3CCN(C(C)=O)CC3)cc2)cc1[N+](=O)[O-],-2,nt,1,+,+,5
